Measurements published in ChEMBL document CHEMBL1127604 (J Med Chem, 1994).

Key:
[1] = Selectivity value is the ratio between EC50 values of 5-HT1A and 5-HT1D receptors
[2] = molecular target: T1, 5-hydroxytryptamine receptor 1A (Rattus norvegicus, UniProt P19327); assay: Binding affinity was measured against serotonin 5-hydroxytryptamine 1A receptor
T1 sequence (P19327 whole entry): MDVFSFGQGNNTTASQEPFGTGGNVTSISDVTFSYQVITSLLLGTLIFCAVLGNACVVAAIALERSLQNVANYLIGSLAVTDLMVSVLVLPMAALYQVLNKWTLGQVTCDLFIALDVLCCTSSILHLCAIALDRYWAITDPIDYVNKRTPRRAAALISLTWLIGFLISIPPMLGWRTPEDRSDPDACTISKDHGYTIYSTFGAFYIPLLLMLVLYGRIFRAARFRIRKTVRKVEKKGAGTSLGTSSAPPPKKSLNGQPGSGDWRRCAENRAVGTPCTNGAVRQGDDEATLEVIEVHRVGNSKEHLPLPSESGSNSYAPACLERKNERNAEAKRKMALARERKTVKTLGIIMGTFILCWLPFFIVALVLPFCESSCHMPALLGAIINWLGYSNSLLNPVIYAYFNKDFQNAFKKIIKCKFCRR
In short: (§1)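 Radioligand binding at 5-HT1A and 5-HT1D receptors, run by the group's earlier published protocol. Each value is the arithmetic mean of at least three independent determinations.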

[3] = molecular target: T2, 5-hydroxytryptamine receptor 1D (Rattus norvegicus, UniProt P28565); assay: Binding affinity was measured against serotonin 5-hydroxytryptamine 1D receptor; in short: as §1
T2 sequence (P28565 whole entry): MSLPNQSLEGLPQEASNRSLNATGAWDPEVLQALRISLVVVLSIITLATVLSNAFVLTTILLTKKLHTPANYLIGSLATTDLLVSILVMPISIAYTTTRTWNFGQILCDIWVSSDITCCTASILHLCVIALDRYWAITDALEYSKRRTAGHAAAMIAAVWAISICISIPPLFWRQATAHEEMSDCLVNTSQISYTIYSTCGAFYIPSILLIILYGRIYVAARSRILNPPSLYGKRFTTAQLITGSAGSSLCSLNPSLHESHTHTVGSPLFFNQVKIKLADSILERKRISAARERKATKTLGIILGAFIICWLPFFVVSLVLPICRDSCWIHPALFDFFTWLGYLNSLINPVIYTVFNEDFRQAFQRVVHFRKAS

[4] = molecular target: T1, 5-hydroxytryptamine receptor 1A; assay: Inhibition of forskolin stimulated adenylate cyclase at 5-hydroxytryptamine 1A receptor; type: functional
[5] = molecular target: T2, 5-hydroxytryptamine receptor 1D; assay: Inhibition of forskolin stimulated adenylate cyclase at 5-hydroxytryptamine 1D receptor; type: functional
[6] = Selectivity value is the ratio between IC50 values of 5-HT1A and 5-HT1D receptors

| Structure (SMILES) | Selectivity [1] | IC50 [2] | IC50 [3] | EC50 [4] | EC50 [5] | Selectivity [6] |
| --- | --- | --- | --- | --- | --- | --- |
| CN1CCC(c2c[nH]c3ccc(Nc4ncccc4[N+](=O)[O-])cc23)C1 (stereo unspecified) | 440 | 320 nM | 15 nM | 885 nM | 2 nM | 21 |
| CN(C)CCc1c[nH]c2ccc(Nc3ncccc3[N+](=O)[O-])cc12 | 85 | 73 nM | 10 nM | 170 nM | 2 nM | 7 |
| CN1CCC[C@@H]1Cc1c[nH]c2ccc(Nc3ncccc3[N+](=O)[O-])cc12 | 36 | 33 nM | 3.1 nM | 47 nM | 1.3 nM | 11 |
| O=[N+]([O-])c1cccnc1Nc1ccc2[nH]cc(C[C@H]3CCCN3)c2c1 | 170 | 120 nM | 6.2 nM | 220 nM | 1.3 nM | 19 |
| CNS(=O)(=O)Cc1ccc2[nH]cc(CCN(C)C)c2c1 |  | 640 nM |  | 1300 nM |  |  |
